Measurements: ChEMBL document CHEMBL4387708, “Enhancement of Benzothiazoles as Pteridine Reductase-1 Inhibitors for the Treatment of Trypanosomatidic Infections” (J Med Chem, 2019)
The source made the active and inactive calls. No cut-off for these calls is given here.

Legend:
[1] = Cytotoxicity against human A549 cells after 48 hrs by Celltiter-glo assay; assay type: cell-based
[2] = Cytotoxicity against human U2OS cells assessed as reduction in cell number; assay type: cell-based
Trypanosoma cruzi = assay: Growth inhibition of trypomastigote form of Trypanosoma cruzi Y infected in human U2OS cells at 50 uM measured after 72 hrs by DRAQ5 DNA dye based confocal microscopic analysis relative to control; assay type: organism-based; conditions: Trypanosoma cruzi, Y, U2OS, read-out: GI
[3] = target: T1, Pteridine reductase 1 (Leishmania major) (UniProt Q01782); assay: Inhibition of Leishmania major pteridine reductase 1 at 50 uM using di-hydrobiopterine as substrate in presence of NADPH relative to control
T1 sequence (whole entry): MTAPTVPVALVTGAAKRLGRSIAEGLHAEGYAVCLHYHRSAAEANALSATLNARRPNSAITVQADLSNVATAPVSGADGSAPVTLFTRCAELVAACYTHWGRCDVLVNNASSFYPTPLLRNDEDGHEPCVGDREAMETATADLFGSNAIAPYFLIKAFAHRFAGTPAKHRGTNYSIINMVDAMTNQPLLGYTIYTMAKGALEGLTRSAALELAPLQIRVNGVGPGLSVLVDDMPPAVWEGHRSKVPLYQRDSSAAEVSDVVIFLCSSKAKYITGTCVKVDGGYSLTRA
Summary of the method: (§1)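 Photometric PTR1 assay with NADPH and dihydrobiopterin substrate. H₄B formation is coupled non-enzymatically to cytochrome c reduction, read as signal increase at 550 nm.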

[4] = Selectivity ratio of IC50 for Leishmania major pteridine reductase 1 to IC50 for N-terminal His-tagged Trypanosoma brucei pteridine reductase 1
Cytochrome P450 2C9 = Cytochrome P450 2C9 (Homo sapiens, UniProt P11712); assay: Inhibition of human CYP2C9 expressed in baculovirus infected insect cells using beetle D-luciferin as substrate preincubated for 30 mins followed by NADPH addition and measured after 30 mins by CYP450-Glo assay
Cytochrome P450 2C19 = Cytochrome P450 2C19 (Homo sapiens, UniProt P33261); assay: Inhibition of human CYP2C19 expressed in baculovirus infected insect cells using beetle D-luciferin as substrate preincubated for 30 mins followed by NADPH addition and measured after 30 mins by CYP450-Glo assay
Trypanosoma brucei [5] = assay: Inhibition of PTR1 in Trypanosoma brucei bloodstream forms assessed as potentiation of methotrexate-induced parasitic cell growth inhibition at 10 uM measured after 72 hrs by resazurin-based fluorescence assay (reference value: 19 +/- 6%)
Summary of the method: (§2)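 Bloodstream-form T. brucei resazurin assay: 72 h at 37 °C, 5% CO₂, then fluorescence at ex 540/em 620 nm. Benzothiazole was tested at 10 μM alone and with 4 μM methotrexate. The index is the combination's activity divided by the sum of the activities of 10 μM benzothiazole and 4 μM methotrexate given separately.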

Cytochrome P450 3A4 = Cytochrome P450 3A4 (Homo sapiens, UniProt P08684); assay: Inhibition of human CYP3A4 expressed in baculovirus infected insect cells using beetle D-luciferin as substrate preincubated for 30 mins followed by NADPH addition and measured after 30 mins by CYP450-Glo assay
Trypanosoma brucei [6] = assay: Inhibition of PTR1 in Trypanosoma brucei bloodstream forms assessed as potentiation of methotrexate-induced parasitic cell growth inhibition by measuring potentiation index at 10 uM measured after 72 hrs by resazurin-based fluorescence assay relative to control (methotrexate); assay type: functional; summary of the method: as §2
Leishmania infantum = assay: Growth inhibition of luciferase expressing Leishmania infantum axenic amastigotes infected in human THP1 cells at 10 uM measured after 72 hrs by steady-glo luminescence assay relative to control; assay type: organism-based; conditions: for growth inhibition (GI): leishmania infantum, 72 h, 10 µM
Pteridine reductase 1 = target: T2, Pteridine reductase 1 (Leishmania major, UniProt Q01782); assay: Inhibition of Leishmania major pteridine reductase 1 using di-hydrobiopterine as substrate in presence of NADPH; summary of the method: as §1
T2 sequence (Q01782 whole entry): T1 sequence (whole entry)

[7] = Cytotoxicity against human THP1 cells after 72 hrs by MTT assay; assay type: cell-based, THP-1; conditions: read-out: NOAEL
[8] = target: Voltage-gated inwardly rectifying potassium channel KCNH2 (Homo sapiens, UniProt Q12809); assay: Displacement of Tracer Red from human ERG by fluorescence polarization assay
[9] = Inhibition of N-terminal His-tagged Trypanosoma brucei pteridine reductase 1 using di-hydrobiopterine as substrate measured at 1 min interval for 50 mins in presence of NADPH; summary of the method: as §1
Trypanosoma brucei [10] = assay: Inhibition of N-terminal His-tagged Trypanosoma brucei pteridine reductase 1 at 50 uM using di-hydrobiopterine as substrate measured at 1 min interval for 50 mins in presence of NADPH relative to control; summary of the method: as §1
Trypanosoma brucei [11] = assay: Growth inhibition of Trypanosoma brucei bloodstream forms at 10 uM measured after 72 hrs by resazurin-based fluorescence assay relative to control; assay type: organism-based; conditions: Trypanosoma brucei, read-out: GI
Cytochrome P450 1A2 = target: T3, Cytochrome P450 1A2 (Homo sapiens, UniProt P05177); assay: Inhibition of human CYP1A2 expressed in baculovirus infected insect cells using beetle D-luciferin as substrate preincubated for 30 mins followed by NADPH addition and measured after 30 mins by CYP450-Glo assay
T3 sequence (P05177 whole entry): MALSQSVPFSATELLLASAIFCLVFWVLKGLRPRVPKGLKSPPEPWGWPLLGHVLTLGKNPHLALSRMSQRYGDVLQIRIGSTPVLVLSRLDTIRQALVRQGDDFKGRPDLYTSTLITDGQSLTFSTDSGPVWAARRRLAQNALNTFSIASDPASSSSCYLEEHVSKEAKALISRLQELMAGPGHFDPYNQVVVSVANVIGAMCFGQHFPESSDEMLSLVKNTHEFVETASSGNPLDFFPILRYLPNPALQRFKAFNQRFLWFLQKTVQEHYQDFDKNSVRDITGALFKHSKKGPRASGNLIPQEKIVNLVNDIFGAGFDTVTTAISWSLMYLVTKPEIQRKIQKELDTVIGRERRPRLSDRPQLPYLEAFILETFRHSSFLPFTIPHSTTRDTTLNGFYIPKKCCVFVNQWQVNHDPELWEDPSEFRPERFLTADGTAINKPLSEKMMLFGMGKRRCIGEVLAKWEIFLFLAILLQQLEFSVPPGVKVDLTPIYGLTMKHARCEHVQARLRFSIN

[12] = Mitochondrial toxicity in human 786-O cells measured after 6 hrs by MitoTracker Red chloromethyl-X-rosamine based assay; assay type: cell-based, 786-0
Cytochrome P450 2D6 = Cytochrome P450 2D6 (Homo sapiens, UniProt P10635); assay: Inhibition of human CYP2D6 expressed in baculovirus infected insect cells using beetle D-luciferin as substrate preincubated for 30 mins followed by NADPH addition and measured after 30 mins by CYP450-Glo assay
Trypanosoma brucei [13] = assay: Growth inhibition of Trypanosoma brucei bloodstream forms measured after 72 hrs by resazurin-based fluorescence assay; assay type: organism-based
Summary of the method: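 Mid-log bloodstream-form T. brucei were seeded at a final 5 x 10^3/mL in supplemented HMI-9 with serial compound dilutions. Cultures ran 72 h at 37 °C, 5% CO₂, then 4 h more after resazurin. Fluorescence was read at ex 540/em 620 nm, and EC₅₀ was fitted by non-linear regression.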

Chain of Cytochrome P450 2C19 (P33261 whole entry): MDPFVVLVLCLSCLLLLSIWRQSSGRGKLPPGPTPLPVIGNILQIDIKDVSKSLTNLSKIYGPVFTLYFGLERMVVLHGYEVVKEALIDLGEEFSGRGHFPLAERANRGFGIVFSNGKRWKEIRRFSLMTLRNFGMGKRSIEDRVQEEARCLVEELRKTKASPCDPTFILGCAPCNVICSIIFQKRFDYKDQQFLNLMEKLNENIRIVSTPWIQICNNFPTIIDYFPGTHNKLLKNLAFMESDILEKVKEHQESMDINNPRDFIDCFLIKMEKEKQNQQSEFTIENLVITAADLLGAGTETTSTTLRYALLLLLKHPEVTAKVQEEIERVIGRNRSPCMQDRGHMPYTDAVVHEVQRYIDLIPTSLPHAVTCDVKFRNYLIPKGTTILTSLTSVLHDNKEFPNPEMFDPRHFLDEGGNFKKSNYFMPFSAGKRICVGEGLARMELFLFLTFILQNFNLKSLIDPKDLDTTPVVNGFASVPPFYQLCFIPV
Chain of Cytochrome P450 2D6 (P10635 whole entry): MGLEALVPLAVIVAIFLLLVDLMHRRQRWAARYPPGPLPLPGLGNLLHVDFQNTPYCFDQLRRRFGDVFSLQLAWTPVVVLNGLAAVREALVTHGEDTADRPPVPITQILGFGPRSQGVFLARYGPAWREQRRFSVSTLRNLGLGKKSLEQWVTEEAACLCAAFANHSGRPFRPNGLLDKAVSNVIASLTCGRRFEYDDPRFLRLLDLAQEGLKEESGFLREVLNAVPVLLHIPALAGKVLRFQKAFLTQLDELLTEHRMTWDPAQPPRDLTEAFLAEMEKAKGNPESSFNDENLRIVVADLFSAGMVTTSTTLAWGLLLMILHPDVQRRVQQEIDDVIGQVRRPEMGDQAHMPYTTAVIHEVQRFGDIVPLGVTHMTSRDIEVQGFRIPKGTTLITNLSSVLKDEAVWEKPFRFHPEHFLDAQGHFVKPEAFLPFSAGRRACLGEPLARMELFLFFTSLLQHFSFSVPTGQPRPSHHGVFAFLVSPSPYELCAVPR
Chain of Cytochrome P450 3A4 (P08684 whole entry): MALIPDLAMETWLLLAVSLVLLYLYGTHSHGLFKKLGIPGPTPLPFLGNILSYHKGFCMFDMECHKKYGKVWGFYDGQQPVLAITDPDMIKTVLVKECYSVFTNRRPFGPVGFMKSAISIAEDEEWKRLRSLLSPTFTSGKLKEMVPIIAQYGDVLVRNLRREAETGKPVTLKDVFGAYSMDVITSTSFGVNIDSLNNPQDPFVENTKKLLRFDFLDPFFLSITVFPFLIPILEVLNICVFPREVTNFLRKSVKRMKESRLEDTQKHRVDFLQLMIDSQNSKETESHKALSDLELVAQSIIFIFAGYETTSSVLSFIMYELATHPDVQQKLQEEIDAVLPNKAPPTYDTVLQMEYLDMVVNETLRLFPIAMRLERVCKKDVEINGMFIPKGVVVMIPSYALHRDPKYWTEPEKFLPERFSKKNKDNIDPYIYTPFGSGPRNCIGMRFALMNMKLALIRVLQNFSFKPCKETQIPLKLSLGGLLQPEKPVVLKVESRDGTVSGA
Chain of Voltage-gated inwardly rectifying potassium channel KCNH2 (Q12809 whole entry): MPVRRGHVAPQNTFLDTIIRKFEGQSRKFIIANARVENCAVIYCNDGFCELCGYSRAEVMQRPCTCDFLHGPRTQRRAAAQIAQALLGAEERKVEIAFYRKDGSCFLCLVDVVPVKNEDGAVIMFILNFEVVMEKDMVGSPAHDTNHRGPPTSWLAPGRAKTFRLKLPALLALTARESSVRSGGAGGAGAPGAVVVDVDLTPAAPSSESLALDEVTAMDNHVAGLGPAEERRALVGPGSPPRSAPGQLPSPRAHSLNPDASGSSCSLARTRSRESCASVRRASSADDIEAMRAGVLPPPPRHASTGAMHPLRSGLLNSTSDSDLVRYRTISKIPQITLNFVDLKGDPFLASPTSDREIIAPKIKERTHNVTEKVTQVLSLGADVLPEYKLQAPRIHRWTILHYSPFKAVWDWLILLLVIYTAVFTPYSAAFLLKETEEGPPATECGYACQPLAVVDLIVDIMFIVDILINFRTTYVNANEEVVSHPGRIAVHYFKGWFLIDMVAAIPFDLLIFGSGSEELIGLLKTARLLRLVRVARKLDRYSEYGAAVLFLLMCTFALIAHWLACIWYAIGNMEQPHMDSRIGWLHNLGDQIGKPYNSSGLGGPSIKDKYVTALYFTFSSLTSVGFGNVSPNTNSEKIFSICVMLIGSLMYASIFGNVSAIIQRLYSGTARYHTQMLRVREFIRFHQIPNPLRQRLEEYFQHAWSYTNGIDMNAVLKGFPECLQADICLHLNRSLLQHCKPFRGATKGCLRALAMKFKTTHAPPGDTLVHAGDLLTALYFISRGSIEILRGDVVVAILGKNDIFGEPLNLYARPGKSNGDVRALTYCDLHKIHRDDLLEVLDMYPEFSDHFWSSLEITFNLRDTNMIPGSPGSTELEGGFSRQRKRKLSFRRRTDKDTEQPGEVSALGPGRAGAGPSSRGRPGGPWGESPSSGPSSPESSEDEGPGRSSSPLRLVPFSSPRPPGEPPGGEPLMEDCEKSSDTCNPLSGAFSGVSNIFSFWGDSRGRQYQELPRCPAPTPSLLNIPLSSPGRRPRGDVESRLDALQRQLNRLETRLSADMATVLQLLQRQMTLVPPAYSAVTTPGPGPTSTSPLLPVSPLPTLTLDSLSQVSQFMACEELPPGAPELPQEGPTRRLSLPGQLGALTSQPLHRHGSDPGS
Chain of Cytochrome P450 2C9 (P11712 whole entry): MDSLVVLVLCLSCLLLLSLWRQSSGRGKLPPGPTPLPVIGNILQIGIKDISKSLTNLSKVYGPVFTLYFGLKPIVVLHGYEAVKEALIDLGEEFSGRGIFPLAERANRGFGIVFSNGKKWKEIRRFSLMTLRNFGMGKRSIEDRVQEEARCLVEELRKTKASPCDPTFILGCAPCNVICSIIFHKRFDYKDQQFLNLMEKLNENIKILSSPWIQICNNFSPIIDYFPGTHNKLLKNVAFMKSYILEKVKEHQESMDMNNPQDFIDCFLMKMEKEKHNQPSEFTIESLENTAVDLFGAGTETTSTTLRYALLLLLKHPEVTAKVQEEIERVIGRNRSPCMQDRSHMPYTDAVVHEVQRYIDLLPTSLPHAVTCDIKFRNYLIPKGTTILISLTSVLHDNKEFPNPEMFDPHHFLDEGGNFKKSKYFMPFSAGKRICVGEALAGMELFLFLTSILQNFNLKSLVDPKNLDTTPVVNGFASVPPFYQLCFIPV

Row | Structure (SMILES) | GI50 at 48 h [1] [µM] | GI50 [2] [µM] | inhibition at 50 µM (Trypanosoma cruzi) [%] | inhibition [3] | Ratio IC50 [4] | IC50 (Cytochrome P450 2C9) [µM] | IC50 (Cytochrome P450 2C19) [µM] | growth inhibition (GI) (Trypanosoma brucei [5]) [%] | IC50 (Cytochrome P450 3A4) [µM] | Ratio (Trypanosoma brucei [6]) | growth inhibition (GI) (Leishmania infantum) | IC50 (Pteridine reductase 1; read-out: IC50) [µM] | MNTC at 72 h [7] [µM] | IC50 [8] [µM] | IC50 [9] [nM] | inhibition (Trypanosoma brucei [10]) [%] | inhibition at 10 µM (Trypanosoma brucei [11]) [%] | IC50 (Cytochrome P450 1A2) [µM] | IC50 at 6 h [12] [µM] | IC50 (Cytochrome P450 2D6) [µM] | other results
1 | N#Cc1ccc(COc2ccc3nc(N)sc3c2)cc1 | 10 to 25 | > 25 | 15.4 | > 60% | 2 to 100 | > 25 | < 10 | 80 | 10 to 25 | 2 | Non-Toxic | 86.5 | 10 to 25 | > 25 | 670 | > 60 | 21 to 27 | > 25 | > 25 | > 25 | –
2 | Nc1nc2ccc(OCc3ccc(Cl)c(Cl)c3)cc2s1 | > 25 | > 25 | 7.24 | inactive | 2 to 100 | > 25 | < 10 | 89 | < 10 | 1.2 | Non-Toxic | – | > 25 | > 25 | 3400 | > 60 | 42 to 55 | < 10 | > 25 | 10 to 25 | IC50 (Pteridine reductase 1): Not Active
3 | Nc1nc2ccc(SCc3ccc(C(=O)NCc4ccccc4)cc3)cc2s1 | < 10 | > 25 | 19.2 | > 60% | 2 to 100 | < 10 | < 10 | 80 | < 10 | 1.6 | Non-Toxic | 30 | 10 to 25 | > 25 | 500 | > 60 | 26 to 33 | > 25 | > 25 | < 10 | –
4 | COC(=O)c1ccc(CSc2ccc3nc(N)sc3c2)cc1 | > 25 | > 25 | 23 | > 60% | 2 to 100 | < 10 | < 10 | 69 | < 10 | 2.7 | Non-Toxic | 47.6 | 10 to 25 | > 25 | 920 | > 60 | 7 to 17 | 10 to 25 | > 25 | < 10 | –
5 | Nc1nc2ccc(SCc3ccc(Cl)c(Cl)c3)cc2s1 | 10 to 25 | > 25 | 21.4 | > 60% | 2 to 100 | > 25 | < 10 | 65 | < 10 | 1.1 | Non-Toxic | 10 | > 25 | > 25 | 900 | > 60 | 41 to 46 | 10 to 25 | > 25 | < 10 | –
6 | COC(=O)C1CCN(C(=O)c2ccc(CSc3ccc4nc(N)sc4c3)cc2)CC1 | > 25 | > 25 | 16.3 | > 60% | 2 to 100 | > 25 | < 10 | 93 | < 10 | 1.3 | Non-Toxic | 15.1 | > 25 | > 25 | 930 | > 60 | 42 to 53 | > 25 | > 25 | < 10 | –
7 | Nc1nc2c(O)cc(C(=O)NCc3ccc(Cl)c(Cl)c3)cc2s1 | > 25 | > 25 | 42 | 8.7% | 2 to 100 | > 25 | > 25 | – | > 25 | – | – | – | > 25 | > 25 | – | 11.8 | > 60 | > 25 | > 25 | > 25 | inhibition at 10 µM (Leishmania infantum; Leishmania infantum, THP-1, 72 h, read-out: GI): 24%; EC50 (Trypanosoma brucei [13]): 5.9 µM
